Measurements as given in ChEMBL document CHEMBL1158989, “Synthesis and evaluation of hydroxylated flavones and related compounds as potential inhibitors of the protein-tyrosine kinase p56lck” (J Nat Prod, 1991).
Converted amounts (≈) assume the structure as drawn.

Assay: Inhibition of bovine thymus p56LCK-catalyzed phosphorylation of angiotensin 1 by SDS-PAGE
Design: species or system Bos taurus
How it was run: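 p56lck partially purified from bovine thymus (DEAE-cellulose, heparin-agarose, butyl-agarose chromatography). Substrate angiotensin I 1.2 mM with [γ-32P]ATP 50 μM. Reactions held 8% DMSO as inhibitor carrier; DMSO-only controls. Inhibitors tested at seven concentrations, 0.8 to 800 μg/ml. IC50 read graphically as half-maximal inhibition relative to DMSO controls.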

| IC50 [µg/mL] | Compound |
| --- | --- |
| 160 (≈ 373 µM) | COc1cc(-c2cc(=O)c3cc(O)ccc3o2)cc(OC)c1O[Si](C)(C)C(C)(C)C |
| 41 (≈ 130 µM) | COc1cc(-c2cc(=O)c3cc(O)ccc3o2)cc(OC)c1O |
| 5 (≈ 19.7 µM) | O=c1cc(-c2ccccc2)oc2cc(O)cc(O)c12 [CHRYSIN] |
| 400 (≈ 1270 µM) | COc1cc(-c2cc(=O)c3ccc(O)cc3o2)cc(OC)c1O |
| > 800 | COc1cc(-c2cc(=O)c3ccc(OC(C)=O)cc3o2)cc(OC)c1O[Si](C)(C)C(C)(C)C |
| 20 (≈ 60.9 µM) | COc1cc(-c2cc(=O)c3cc(O)ccc3o2)cc(OC)c1OC |
| 7.7 (≈ 25.8 µM) | COc1cc(-c2cc(=O)c3ccccc3o2)cc(OC)c1O |
| > 800 | COc1ccc2oc(-c3cc(OC)c(OC)c(OC)c3)cc(=O)c2c1 |
| 48 (≈ 178 µM) | O=c1cc(-c2cccc(O)c2)oc2c(O)c(O)ccc12 |
| 136 (≈ 395 µM) | COc1cc(-c2cc(=O)c3ccc(O)c(O)c3o2)cc(OC)c1OC |
| 4 (≈ 14.8 µM) | O=c1cc(-c2ccc(O)cc2)oc2cc(O)cc(O)c12 [APIGENIN] |
| 120 (≈ 504 µM) | O=c1cc(-c2ccc(O)cc2)oc2ccccc12 |
| 80 (≈ 296 µM) | O=c1c(O)c(-c2ccccc2)oc2cc(O)cc(O)c12 [GALANGIN] |
| 30 (≈ 99.3 µM) | O=c1c(O)c(-c2cc(O)cc(O)c2)oc2cc(O)cc(O)c12 |
| 80 (≈ 336 µM) | O=c1cc(-c2ccccc2)oc2cc(O)ccc12 [7-HYDROXYFLAVONE] |
| 4 (≈ 15.7 µM) | O=c1cc(-c2cccc(O)c2)oc2ccc(O)cc12 |
| 4 (≈ 15.7 µM) | O=c1cc(-c2ccc(O)cc2)oc2cccc(O)c12 |

| IC50 [µg/mL] | Compound |
| --- | --- |
| 4 (≈ 14 µM) | O=c1c(O)c(-c2ccc(O)c(O)c2)oc2cc(O)ccc12 [FISETIN] |
| > 800 | O=c1cc(-c2ccc(OCc3ccccc3)cc2)oc2cccc(O)c12 |
| 44 (≈ 119 µM) | CC(C)(C)[Si](C)(C)Oc1ccc(-c2cc(=O)c3cc(O)ccc3o2)cc1 |
| 30 (≈ 118 µM) | O=c1cc(-c2ccc(O)cc2)oc2ccc(O)cc12 |
| 360 (≈ 977 µM) | CC(C)(C)[Si](C)(C)Oc1ccc(-c2cc(=O)c3ccc(O)cc3o2)cc1 |
| 43 (≈ 169 µM) | O=c1cc(-c2ccc(O)cc2)oc2cc(O)ccc12 |
| 40 (≈ 90 µM) | COc1cc(-c2cc(=O)c3ccc(O)c(O)c3o2)cc(OC)c1O[Si](C)(C)C(C)(C)C |
| 656 (≈ 1530 µM) | COc1cc(-c2cc(=O)c3ccc(O)cc3o2)cc(OC)c1O[Si](C)(C)C(C)(C)C |
| 80 (≈ 315 µM) | O=c1cc(-c2cccc(O)c2)oc2cccc(O)c12 |
| 10 (≈ 39.3 µM) | O=c1cc(-c2cccc(O)c2)oc2cc(O)ccc12 |
| > 800 | COc1ccc2c(=O)cc(-c3cc(OC)c(OC)c(OC)c3)oc2c1 |
| > 800 | COc1cc(-c2cc(=O)c3ccc(OC(C)=O)cc3o2)cc(OC)c1O |
| 80 (≈ 315 µM) | O=c1cc(-c2ccccc2)oc2c(O)c(O)ccc12 [7,8-DIHYDROXYFLAVONE] |
| > 800 | COc1cc(-c2cc(=O)c3ccc(O)cc3o2)cc(OC)c1OC |
| > 800 | COc1cc(-c2cc(=O)c3ccc(OC(C)=O)c(OC(C)=O)c3o2)cc(OC)c1O[Si](C)(C)C(C)(C)C |
| 80 (≈ 281 µM) | COc1cc(O)c2c(=O)cc(-c3ccc(O)cc3)oc2c1 [GENKWANIN] |
| 664 (≈ 1930 µM) | O=c1cc(-c2ccc(OCc3ccccc3)cc2)oc2cc(O)ccc12 |

| Compound | IC50 [µg/mL] |
| --- | --- |
| O=c1cc(-c2ccc(O)c(O)c2)oc2cc(O)cc(O)c12 [LUTEOLIN] | 10 (≈ 34.9 µM) |
| O=c1c(O)c(-c2ccc(O)c(O)c2)oc2cc(O)cc(O)c12 [QUERCETIN] | 4 (≈ 13.2 µM) |
| COc1cc(-c2oc3cc(O)cc(O)c3c(=O)c2O)cc(OC)c1O [SYRINGETIN] | 24 (≈ 69.3 µM) |
